Assay [1] is described as follows: Inhibition of cyclin-dependent kinase 1 activity. The gist of the method: (§1)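 Radiometric kinase assay. Conditions varied slightly per kinase. Stopped with PBS/100 mM EDTA, read by scintillation counting. IC50 by linear regression of % inhibition, mean of at least two determinations.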
For assay [2], the target named is T1, Vascular endothelial growth factor receptor 2 (Homo sapiens, UniProt P35968). Kind of assay: Inhibitory concentration (experimental) against vascular endothelial growth factor receptor 2. The gist of the method: as §1
The target of assay [3] is T1, Vascular endothelial growth factor receptor 2. Kind of assay: Inhibition of vascular endothelial growth factor receptor 2. In outline:
as §1

Assay [4] is described as follows: Inhibition of protein kinase A. The gist of the method:
as §1

For a further assay, the system named is MRC5. Put plainly: Concentration required to inhibit proliferation of human MRC5 fibroblast cell growth.
The target of another assay is CaM kinase II (Homo sapiens, UniProt Q13557+Q13555+Q13554+Q9UQM7). Kind of assay: Inhibition of calcium/calmodulin-dependent protein kinase type II. The class given is protein assay.
In the next assay the target is Casein kinase I. Kind of assay: Inhibition of casein kinase 1. It counts as protein assay.
For the next assay, the system named is HASMC. Kind of assay: Concentration required to inhibit proliferation of HASMC. To be noted: Homo sapiens.
Assay [5] has as its system HUVEC. Kind of assay: Concentration required to inhibit proliferation of HUVEC. To be noted: Homo sapiens.
The next assay has as its target Casein kinase II (Homo sapiens, UniProt P19784+P67870+P68400). Put plainly: Inhibition of casein kinase 2. The class given is protein-complex assay. The gist of the method:
as §1

Assay [6] addresses Mitogen-activated protein kinase 1 (Homo sapiens, UniProt P28482). Kind of assay: Inhibition of mitogen-activated protein kinase. The gist of the method: as §1
The next assay deals with HCT-116. Kind of assay: Concentration required to inhibit proliferation of human HCT116 colon cancer cell growth.
The subject of assay [7] is HUVEC. Kind of assay: Concentration inhibiting VEGF stimulated (2 ng/well) HUVE cell proliferation. To be noted: Homo sapiens.
The next assay deals with Insulin receptor (Homo sapiens, UniProt P06213). Kind of assay: Inhibition of insulin Receptor kinase. The gist of the method: as §1
Another assay relates to A-375. Put plainly: Concentration required to inhibit proliferation of A375 human amelanotic melanoma cell growth.
A further assay relates to HeLa. Kind of assay: Concentration required to inhibit proliferation of HeLa cell growth. Conditions: Homo sapiens.
Assay [8] deals with Glycogen synthase kinase-3 (Homo sapiens, UniProt P49840+P49841). Kind of assay: Inhibition of glycogen synthase kinase-3. The class given is protein assay. In outline: as §1

pIC50: −log10 of the molar value.

T1 sequence (P35968 whole entry): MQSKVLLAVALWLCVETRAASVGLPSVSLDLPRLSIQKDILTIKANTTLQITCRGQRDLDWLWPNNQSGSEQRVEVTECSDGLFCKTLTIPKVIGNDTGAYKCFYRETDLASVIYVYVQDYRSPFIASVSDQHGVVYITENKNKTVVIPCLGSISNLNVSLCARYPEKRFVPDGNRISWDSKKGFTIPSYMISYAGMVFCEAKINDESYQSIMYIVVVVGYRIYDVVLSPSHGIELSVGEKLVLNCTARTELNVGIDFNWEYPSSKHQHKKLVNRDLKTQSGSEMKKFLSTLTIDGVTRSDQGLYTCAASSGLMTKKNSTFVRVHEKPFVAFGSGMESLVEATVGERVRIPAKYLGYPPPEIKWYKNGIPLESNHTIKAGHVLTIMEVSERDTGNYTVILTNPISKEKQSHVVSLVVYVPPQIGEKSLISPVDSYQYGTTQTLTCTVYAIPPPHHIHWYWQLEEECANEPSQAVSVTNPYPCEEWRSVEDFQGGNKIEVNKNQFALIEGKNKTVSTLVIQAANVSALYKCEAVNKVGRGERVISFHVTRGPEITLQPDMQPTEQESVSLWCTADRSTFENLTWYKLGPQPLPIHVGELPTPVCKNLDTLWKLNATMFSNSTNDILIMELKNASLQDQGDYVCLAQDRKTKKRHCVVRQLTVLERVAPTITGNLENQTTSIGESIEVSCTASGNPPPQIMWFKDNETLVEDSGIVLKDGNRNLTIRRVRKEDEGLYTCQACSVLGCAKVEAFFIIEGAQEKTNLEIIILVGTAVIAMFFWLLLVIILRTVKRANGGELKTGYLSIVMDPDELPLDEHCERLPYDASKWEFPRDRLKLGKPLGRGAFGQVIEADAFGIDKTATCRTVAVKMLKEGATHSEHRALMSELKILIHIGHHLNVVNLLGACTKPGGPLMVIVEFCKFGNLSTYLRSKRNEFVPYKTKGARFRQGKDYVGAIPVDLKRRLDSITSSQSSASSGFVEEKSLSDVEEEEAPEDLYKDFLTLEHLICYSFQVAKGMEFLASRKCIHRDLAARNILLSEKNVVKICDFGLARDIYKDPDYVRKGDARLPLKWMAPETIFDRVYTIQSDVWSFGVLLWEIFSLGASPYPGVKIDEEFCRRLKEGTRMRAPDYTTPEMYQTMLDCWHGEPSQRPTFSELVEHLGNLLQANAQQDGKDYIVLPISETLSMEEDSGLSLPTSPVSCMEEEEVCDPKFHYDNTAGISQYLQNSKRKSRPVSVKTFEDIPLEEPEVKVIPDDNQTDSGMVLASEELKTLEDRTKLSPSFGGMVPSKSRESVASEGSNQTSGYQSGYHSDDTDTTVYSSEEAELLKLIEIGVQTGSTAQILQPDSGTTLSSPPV
Mitogen-activated protein kinase 1, sequence (P28482 whole entry): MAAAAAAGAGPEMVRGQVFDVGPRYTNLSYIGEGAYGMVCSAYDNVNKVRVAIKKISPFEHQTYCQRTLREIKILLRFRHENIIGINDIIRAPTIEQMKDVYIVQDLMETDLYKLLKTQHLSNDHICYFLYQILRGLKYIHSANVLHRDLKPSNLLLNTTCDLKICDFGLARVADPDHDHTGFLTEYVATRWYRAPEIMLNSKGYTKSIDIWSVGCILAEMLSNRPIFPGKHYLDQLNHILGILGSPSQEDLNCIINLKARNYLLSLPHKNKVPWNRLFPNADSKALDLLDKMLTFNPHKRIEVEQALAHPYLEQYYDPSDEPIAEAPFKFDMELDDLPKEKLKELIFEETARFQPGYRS
Casein kinase II, sequence (P67870 whole entry): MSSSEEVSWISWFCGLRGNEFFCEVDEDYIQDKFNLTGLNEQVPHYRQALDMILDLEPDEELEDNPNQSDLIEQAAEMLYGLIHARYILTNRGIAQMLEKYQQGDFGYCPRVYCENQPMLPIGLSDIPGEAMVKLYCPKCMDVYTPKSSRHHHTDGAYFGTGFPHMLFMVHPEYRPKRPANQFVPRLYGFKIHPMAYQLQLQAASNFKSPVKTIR
Casein kinase II, sequence (P68400 whole entry): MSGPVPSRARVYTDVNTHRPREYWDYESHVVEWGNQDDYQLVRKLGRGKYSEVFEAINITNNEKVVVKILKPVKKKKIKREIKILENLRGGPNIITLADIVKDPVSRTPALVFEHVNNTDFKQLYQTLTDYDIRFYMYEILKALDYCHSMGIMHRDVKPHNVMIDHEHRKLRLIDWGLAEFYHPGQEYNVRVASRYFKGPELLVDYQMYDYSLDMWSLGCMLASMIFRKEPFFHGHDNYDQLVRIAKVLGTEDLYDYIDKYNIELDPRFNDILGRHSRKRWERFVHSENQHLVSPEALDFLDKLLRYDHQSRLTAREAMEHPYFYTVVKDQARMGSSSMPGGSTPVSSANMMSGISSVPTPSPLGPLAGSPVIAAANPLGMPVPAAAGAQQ
Casein kinase II, sequence (P19784 whole entry): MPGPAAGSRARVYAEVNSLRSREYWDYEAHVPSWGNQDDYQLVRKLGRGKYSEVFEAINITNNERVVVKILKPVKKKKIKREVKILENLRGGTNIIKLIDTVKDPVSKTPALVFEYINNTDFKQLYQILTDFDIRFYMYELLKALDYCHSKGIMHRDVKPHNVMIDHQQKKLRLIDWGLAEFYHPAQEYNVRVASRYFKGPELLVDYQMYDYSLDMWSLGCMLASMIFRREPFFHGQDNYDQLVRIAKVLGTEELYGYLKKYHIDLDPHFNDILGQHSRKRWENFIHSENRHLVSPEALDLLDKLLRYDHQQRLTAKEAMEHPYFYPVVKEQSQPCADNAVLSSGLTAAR
Insulin receptor, sequence (P06213 28-758 limits assumed): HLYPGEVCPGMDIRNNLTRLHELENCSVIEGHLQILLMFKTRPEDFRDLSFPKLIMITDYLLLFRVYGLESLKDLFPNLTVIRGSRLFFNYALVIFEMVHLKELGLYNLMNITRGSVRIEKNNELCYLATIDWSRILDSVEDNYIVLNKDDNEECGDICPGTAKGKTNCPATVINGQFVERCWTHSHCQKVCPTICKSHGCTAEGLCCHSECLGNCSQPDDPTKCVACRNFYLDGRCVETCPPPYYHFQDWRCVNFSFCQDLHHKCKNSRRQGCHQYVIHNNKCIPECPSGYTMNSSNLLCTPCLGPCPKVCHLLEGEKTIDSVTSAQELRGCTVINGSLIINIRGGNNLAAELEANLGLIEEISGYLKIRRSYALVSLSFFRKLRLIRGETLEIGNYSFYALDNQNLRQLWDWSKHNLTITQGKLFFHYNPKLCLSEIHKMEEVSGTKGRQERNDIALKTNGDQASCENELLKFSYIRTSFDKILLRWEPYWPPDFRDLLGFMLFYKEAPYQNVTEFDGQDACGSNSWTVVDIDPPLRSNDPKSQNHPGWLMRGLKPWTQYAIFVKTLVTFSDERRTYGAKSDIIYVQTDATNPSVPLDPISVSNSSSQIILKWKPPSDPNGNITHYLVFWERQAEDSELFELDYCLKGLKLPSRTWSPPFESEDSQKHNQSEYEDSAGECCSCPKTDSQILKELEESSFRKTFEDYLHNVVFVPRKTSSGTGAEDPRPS
Insulin receptor, sequence (P06213 763-1382 limits assumed): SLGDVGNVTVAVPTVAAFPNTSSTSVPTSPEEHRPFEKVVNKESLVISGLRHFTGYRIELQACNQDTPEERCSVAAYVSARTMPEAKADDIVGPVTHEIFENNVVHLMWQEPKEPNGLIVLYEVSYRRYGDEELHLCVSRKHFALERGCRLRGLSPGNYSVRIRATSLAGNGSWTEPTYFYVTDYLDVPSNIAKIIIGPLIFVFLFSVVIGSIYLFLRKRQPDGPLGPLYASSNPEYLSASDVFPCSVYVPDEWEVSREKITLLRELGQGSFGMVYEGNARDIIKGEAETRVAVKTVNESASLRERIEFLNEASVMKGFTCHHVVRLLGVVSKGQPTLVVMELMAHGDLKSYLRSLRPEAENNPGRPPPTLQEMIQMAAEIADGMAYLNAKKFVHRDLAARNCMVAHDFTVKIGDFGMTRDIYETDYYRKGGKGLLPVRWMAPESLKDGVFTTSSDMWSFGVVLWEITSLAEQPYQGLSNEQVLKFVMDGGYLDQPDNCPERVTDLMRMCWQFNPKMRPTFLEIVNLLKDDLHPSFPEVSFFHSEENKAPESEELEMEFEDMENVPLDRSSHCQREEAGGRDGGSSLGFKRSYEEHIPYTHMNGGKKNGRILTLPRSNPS

For the molecule `O=C(NCCCO)c1cncc(-c2cncc(Nc3cccc(Cl)c3)n2)c1`, the negative logarithm of the IC50 (pIC50) (commonly the negative decadic logarithm of the IC50, by convention in mol/L) is less than 5.00 in [1], 5.62 in assay [2] and 5.62 in [3].

For the molecule `O=C(COc1ccccc1)Nc1cncc(-c2cncc(Nc3cccc(Cl)c3)n2)c1`, the negative logarithm of the IC50 (pIC50) in [1] and in assay [3] was less than 5.00 throughout.

Consider `OCCCNc1cncc(-c2cncc(Nc3ccccc3Cl)n2)c1`, for which the negative logarithm of the IC50 (pIC50) in assay [1] is less than 5.00; in assay [2] it was 6.00; in [3], 6.00.

`Clc1cccc(Nc2cncc(-c3cncc(NCCCCc4ccncc4)c3)n2)c1`: the pIC50 in assay [1] is 5.00; in [2], 6.58; in assay [3], 6.58.

For the molecule `OCCNc1cncc(-c2cncc(Nc3cccc(Cl)c3)n2)c1`, the pIC50 is less than 5.00 in assay [1], 6.56 in assay [2] and 6.56 in assay [3].

For `Clc1cccc(Nc2cncc(-c3cncc(NCC4CCOCC4)c3)n2)c1`, the negative-log IC50 (pIC50) in assay [1] is less than 5.00; in assay [2] it was 6.41; in assay [3] it was 6.41.

`OCCCNc1cncc(-c2cncc(NCc3ccccc3)n2)c1`: the values for the pIC50 in assay [1], in [2] and in assay [3] were less than 5.00, 5.98 and 5.98, respectively.

On to `OCCCNc1cnc(F)c(-c2cncc(Nc3cccc(Cl)c3)n2)c1`, for which the pIC50 is less than 5.00 in [1], 6.60 in assay [2] and 6.60 in assay [3].

On to `CN(C)c1ccc(C(=O)Nc2cncc(-c3cncc(Nc4cccc(Cl)c4)n3)c2)cc1`, for which the pIC50 in assay [1] and in assay [3] was less than 5.00 in each case.

`OCCCNc1cnc(Cl)c(-c2cncc(Nc3cccc(Cl)c3)n2)c1`: the pIC50 in assay [1] and in assay [3] was less than 5.00 throughout.

As for `Clc1ccc(Nc2cncc(-c3cncc(NCCCc4ccncc4)c3)n2)cc1Cl`, the negative-log IC50 (pIC50) was less than 5.00 in [1], 6.72 in assay [2] and 6.72 in assay [3].

For the molecule `Nc1ncc(NCCCO)cc1-c1cncc(Nc2cccc(Cl)c2)n1`, the pIC50 was less than 5.00 in assay [1], 5.87 in [2] and 5.87 in assay [3].

As for `CN1CCN(CCCNc2cncc(-c3cncc(Nc4cccc(Cl)c4)n3)c2)CC1`, the negative-log IC50 (pIC50) in assay [1] was less than 5.00; in assay [2] it was 6.91; in assay [3], 6.91.

On to `OCCCNc1cncc(-c2cncc(Nc3cccc(F)c3)n2)c1`, for which the figures for the negative logarithm of the IC50 (pIC50) in assay [1], in assay [2] and in [3] were less than 5.00, 6.77 and 6.77, respectively.

For `Clc1ccc(Nc2cncc(-c3cncc(NCCCc4ccncc4)c3)n2)cc1`, the pIC50 was less than 5.00 in assay [1], 6.00 in assay [2] and 6.00 in assay [3].

For `Clc1cccc(Nc2cncc(-c3cncc(NCCCN4CCNCC4)c3)n2)c1`, the pIC50 is 5.25 in [1], 6.63 in assay [2] and 6.63 in [3].

For `Clc1cccc(Nc2cncc(-c3cncc(NCCOc4ccccc4)c3)n2)c1`, the negative-log IC50 (pIC50) in [1] and in assay [3] was less than 5.00 throughout.

For the molecule `Clc1cccc(Nc2cncc(-c3cncc(NCCCc4ccccc4)c3)n2)c1`, the pIC50 in assay [1] was less than 5.00; in assay [2], 5.64; in assay [3], 5.64.

For the molecule `COCC(=O)Nc1cncc(-c2cncc(Nc3cccc(Cl)c3)n2)c1`, the pIC50 in [1] was less than 5.00; in assay [2], 6.52; in assay [3] it was 6.52.

With `Clc1cccc(Nc2cncc(-c3cncc(NCCCN4CCOCC4)c3)n2)c1`, the results for the pIC50 in [1], in assay [2] and in assay [3] were less than 5.00, 6.74 and 6.74, respectively.

On to `Clc1cccc(Nc2cncc(-c3cncc(NCCCN4CCCCC4)c3)n2)c1`, for which the values for the negative-log IC50 (pIC50) in assay [1], in [2] and in assay [3] were 5.27, 6.40 and 6.40, respectively.

Take `Nc1cncc(-c2cncc(Nc3cccc(Cl)c3)n2)c1`: the pIC50 in [1] was less than 5.00; in [2], 5.94; in assay [3] it was 5.94.

`O=C(COCc1ccccc1)Nc1cncc(-c2cncc(Nc3cccc(Cl)c3)n2)c1`: the negative-log IC50 (pIC50) in assay [1] and in assay [3] was less than 5.00 in each case.

`COc1cccc(Nc2cncc(-c3cncc(NCCCO)c3)n2)c1`: the pIC50 is less than 5.00 in [1], 6.13 in [2] and 6.13 in [3].

`O=C(CCCNc1cncc(-c2cncc(Nc3cccc(Cl)c3)n2)c1)N1CCCCC1`: the results for the pIC50 in assay [1], in assay [2] and in assay [3] were less than 5.00, 6.21 and 6.21, respectively.

As to `COCCC(=O)Nc1cncc(-c2cncc(Nc3cccc(Cl)c3)n2)c1`, the negative logarithm of the IC50 (pIC50) was less than 5.00 in assay [1], 6.23 in assay [2] and 6.23 in assay [3].

As to `CN(C)CCCNc1cncc(-c2cncc(Nc3cccc(Cl)c3)n2)c1`, the results for the pIC50 in [1], in assay [2] and in assay [3] were less than 5.00, 6.87 and 6.87, respectively.

Turning to `OCCCNc1cncc(-c2cncc(Oc3cccc(Cl)c3)n2)c1`, the negative logarithm of the IC50 (pIC50) in assay [1] and in assay [3] was less than 5.00 throughout.

Take `O=C(O)CCCNc1cncc(-c2cncc(Nc3cccc(Cl)c3)n2)c1`: the results for the pIC50 in assay [1], in assay [2] and in assay [3] were 5.28, 6.24 and 6.25, respectively.

On to `CN(C)CCNC(=O)c1cncc(-c2cncc(Nc3cccc(Cl)c3)n2)c1`, for which the pIC50 was 5.43 in [1], 5.37 in [2] and 5.37 in assay [3].

In the case of `Clc1cccc(Nc2cncc(-c3cncc(NCCCc4ccncc4)c3)n2)c1`, the results for the negative logarithm of the IC50 (pIC50) in assay [1], in assay [2] and in assay [3] were less than 5.00, 7.12 and 7.12, respectively.

With `O=C(CO)Nc1cncc(-c2cncc(Nc3cccc(Cl)c3)n2)c1`, the negative logarithm of the IC50 (pIC50) in assay [1] was less than 5.00; in assay [2] it was 6.46; in assay [3], 6.46.

In the case of `Clc1cccc(Nc2cncc(-c3cncc(NCCCn4cccn4)c3)n2)c1`, the pIC50 in assay [4] is less than 5.00; with MRC5, 5.44; with HASMC, 5.52; with HUVEC [5] it was 5.86; in assay [1] it was less than 5.00; against Casein kinase II, 5.09. Further, the negative-log IC50 (pIC50) in [2] was 7.03; in assay [6], less than 5.00; in the assay on HCT-116 it was 5.28; in the assay on HUVEC [7], 6.92; at Insulin receptor, less than 5.00; in [3], 7.03. In addition, the figures for the negative-log IC50 (pIC50) in the assay on A-375 and in the assay with HeLa were 5.55 and 5.46, respectively. The IC50 (usually the concentration at which inhibition is half-maximal) at CaM kinase II is more than 10000 nM; against Casein kinase I it was 5600 nM; in [8], 606 nM.

With `Clc1cccc(Nc2cncc(-c3cncc(NCCCn4cncn4)c3)n2)c1`, the negative-log IC50 (pIC50) in [4] is less than 5.00; in the assay on MRC5, 5.17; in the assay on HASMC it was 5.53; in the assay on HUVEC [5], 5.97; in assay [1], less than 5.00; on Casein kinase II, 5.14. The negative logarithm of the IC50 (pIC50) in assay [2] was 7.17; in assay [6], less than 5.00; with HCT-116, less than 5.00; in the assay on HUVEC [7], 7.24; at Insulin receptor, less than 5.00; in assay [3], 7.17. Also, the figures for the pIC50 in the assay with A-375 and in the assay with HeLa were 5.29 and 5.22, respectively. The IC50 came to 6500 nM against Casein kinase I and 196 nM in [8].

(Values after ChEMBL document CHEMBL1140334, “Synthesis and structure-activity relationships of pyrazine-pyridine biheteroaryls as novel, potent, and selective vascular endothelial growth factor receptor-2 inhibitors” (J Med Chem, 2005).)
